According to article PMC5504481 (Clinical and Translational Science, 2017):
Values joined by “and” are separate entries in the source; they are usually repeats but may differ in a detail not shown here. Equal values may be shown once.

Legend:
OATP1B1 [1] = target: T1, OATP1B1 (Homo sapiens, UniProt Q9Y6L6); assay type: cell-based; conditions: for Transport rate in OATP1B1-transfected cells without rifampin: in 15 min, HEK293
T1 sequence (Q9Y6L6 1-691): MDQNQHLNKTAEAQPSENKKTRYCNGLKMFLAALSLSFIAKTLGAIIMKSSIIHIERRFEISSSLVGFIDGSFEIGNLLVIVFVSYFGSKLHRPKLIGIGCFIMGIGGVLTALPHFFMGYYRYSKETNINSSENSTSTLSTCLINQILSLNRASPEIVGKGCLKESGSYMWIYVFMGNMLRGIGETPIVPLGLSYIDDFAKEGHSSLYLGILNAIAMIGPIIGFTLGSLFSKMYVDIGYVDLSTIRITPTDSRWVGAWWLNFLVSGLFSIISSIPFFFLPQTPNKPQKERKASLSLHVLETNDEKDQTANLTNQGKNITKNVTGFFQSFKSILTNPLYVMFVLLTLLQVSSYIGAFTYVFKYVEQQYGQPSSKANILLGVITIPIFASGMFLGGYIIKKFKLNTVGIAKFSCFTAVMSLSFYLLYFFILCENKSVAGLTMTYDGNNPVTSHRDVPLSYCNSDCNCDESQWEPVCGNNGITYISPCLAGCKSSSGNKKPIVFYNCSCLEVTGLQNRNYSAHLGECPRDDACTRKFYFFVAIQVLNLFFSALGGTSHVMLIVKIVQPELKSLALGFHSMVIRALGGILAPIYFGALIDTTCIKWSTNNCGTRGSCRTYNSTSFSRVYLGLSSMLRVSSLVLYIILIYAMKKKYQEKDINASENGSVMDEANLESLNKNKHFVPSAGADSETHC

Oatp1b2 = target: T2, Oatp1b2 (Mus musculus, UniProt Q9JJL3); assay type: cell-based; conditions: for Transport rate in Oatp1b2-transfected cells without rifampin: in 15 min, HEK293
T2 sequence (Q9JJL3 1-689): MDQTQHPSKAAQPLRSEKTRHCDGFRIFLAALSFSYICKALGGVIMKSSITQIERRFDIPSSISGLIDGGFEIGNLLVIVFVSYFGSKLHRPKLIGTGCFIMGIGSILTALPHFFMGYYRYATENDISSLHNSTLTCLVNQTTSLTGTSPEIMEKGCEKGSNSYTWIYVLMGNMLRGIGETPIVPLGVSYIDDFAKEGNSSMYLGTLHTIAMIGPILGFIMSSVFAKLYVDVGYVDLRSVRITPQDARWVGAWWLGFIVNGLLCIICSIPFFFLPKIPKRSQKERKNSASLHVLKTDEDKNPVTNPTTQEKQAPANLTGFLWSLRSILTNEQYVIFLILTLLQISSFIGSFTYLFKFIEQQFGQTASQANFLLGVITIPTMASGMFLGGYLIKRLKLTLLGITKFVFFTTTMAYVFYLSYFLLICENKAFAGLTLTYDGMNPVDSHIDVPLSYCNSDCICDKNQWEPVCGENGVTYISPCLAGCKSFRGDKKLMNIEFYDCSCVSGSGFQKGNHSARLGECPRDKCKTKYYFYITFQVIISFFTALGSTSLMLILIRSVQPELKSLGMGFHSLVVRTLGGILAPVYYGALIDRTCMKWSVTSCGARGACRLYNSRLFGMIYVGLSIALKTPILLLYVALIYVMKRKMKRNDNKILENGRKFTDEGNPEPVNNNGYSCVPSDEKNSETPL

[2] = assay type: in vivo, mice; conditions: for Effect of Oatp1b2-deficiency and/or rifampin pretreatment on plasma levels: mice, rifampin 20 mg/kg
Procedure, shortened: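 Female DBA1/lacJ mice, knockout and age-matched wildtype, n=4 per group, fasted 3 h before and during the study. Rifampin was given i.v. 5 min before sorafenib gavage in Cremophor EL/ethanol (1:1) diluted 1:4 with water. Plasma was sampled at 0.25–7.5 h and liver at 7.5 h. Analytes were measured by LC-MS/MS. Liver was normalized to plasma; geometric means (95% CI) were compared by ANOVA.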

[3] = assay type: in vivo, human
[4] = oral sorafenib, humans; cited from earlier work
[5] = cited from earlier work
[6] = Adverse events and laboratory tests during the clinical study; assay type: in vivo, human; conditions: patients on sorafenib; rifampin 600 mg x 2, midazolam 2.5 mg i.v.
Procedure, shortened: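 Sorafenib-treated patients were at steady state (≥14 days on the same dose) with creatinine <1.25×ULN, bilirubin <1.25×ULN, aminotransferases <5×ULN and PT ≤1.5×ULN or INR <1.5 at entry. Rifampin was given fasting the day before and the day of sampling, 1 h before sorafenib. Sorafenib dose changes and CYP3A4-affecting comedication were barred. Adverse events were graded by CTCAE v4.03.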

OATP1B1 [7] = target: T1, OATP1B1; assay: Transcellular; assay type: cell-based; conditions: rifampin 100 μM; SG 1 μM; MDCKII-OATP1B1
OATP1B1 [8] = conditions: cited from earlier work
[9] = patients, with versus without rifampin
[10] = rifampin preincubation 30 μM (legend: 20 μM), SG 10 μM, 15 min
[11] = rifampin preincubation 30 μM, E2G 0.1 μM, 15-min incubation

In the case of C[C@]12CC[C@@H]3c4ccc(O)cc4CC[C@H]3[C@@H]1CC[C@@H]2O[C@@H]1O[C@H](C(=O)O)[C@@H](O)[C@H](O)[C@H]1O [E2G, estradiol‐17β‐D‐glucuronide], the “Transport rate in OATP1B1-transfected cells without rifampin” value (OATP1B1 [1]; E2G 0.1 μM, SG 10 μM) is reported as 4.77 pmol/mg protein and the “Transport rate in Oatp1b2-transfected cells without rifampin” value (Oatp1b2; E2G 0.1 μM, SG 10 μM) is reported as 26.73 pmol/mg protein.
For CNC(=O)c1cc(Oc2ccc(NC(=O)N(c3ccc(Cl)c(C(F)(F)F)c3)[C@@H]3O[C@H](C(=O)O)[C@@H](O)[C@H](O)[C@H]3O)cc2)ccn1 [SG, sorafenib‐β‐D‐glucuronide], the “Transport rate in OATP1B1-transfected cells without rifampin” value (OATP1B1 [1]; E2G 0.1 μM, SG 10 μM) was 57.46 pmol/mg protein, the “Transport rate in Oatp1b2-transfected cells without rifampin” value (Oatp1b2; E2G 0.1 μM, SG 10 μM) was 770.17 pmol/mg protein and the “Increase in SG AUC0-7.5h with Oatp1b2-deficiency” value ([2]; Oatp1b2(-/-) versus wildtype mice, sorafenib 10 mg/kg oral) was 8 fold. For the same compound, the “Reduction of liver-to-plasma ratio of SG” value ([2]; wildtype mice pretreated with rifampin 20 mg/kg, 7.5 h after sorafenib 10 mg/kg) was ~90%, the “Increase of SG levels by rifampin in humans” value ([3]; humans) was ~2 fold and the “Mean metabolic ratio of SG to sorafenib during rifampin administration” value [3, 9] was “significantly increased”. For the same compound, the “Detection of SG in feces” value [4] was “not detectable” and the “Mean steady-state (trough) concentration (Css)” value ([5]; 16 cancer patients, sorafenib 90 mg/m^2 oral, days 7, 13 and 21) was 954 ng/mL.
With CNC(=O)c1cc(Oc2ccc(NC(=O)Nc3ccc(Cl)c(C(F)(F)F)c3)cc2)cc[n+]1[O-] [Sorafenib N-oxide, sorafenib‐N‐oxide] the “Effect of Oatp1b2-deficiency and/or rifampin pretreatment on plasma levels” value ([2]; sorafenib 10 mg/kg oral) was “did not substantially affect” and the “Extent of sorafenib-N-oxide formation between treatment cycles” value [3, 9] was “not different”.
For CNC(=O)c1cc(Oc2ccc(NC(=O)Nc3ccc(Cl)c(C(F)(F)F)c3)cc2)ccn1 [Sorafenib, sorafenib], the “Effect of Oatp1b2-deficiency and/or rifampin pretreatment on plasma levels” value ([2]; sorafenib 10 mg/kg oral) is listed as “did not substantially affect”, the “Fraction of the dose eliminated as oxidative metabolites” value [4] is listed as “less than 5%” and the “Fraction of the dose eliminated as sorafenib-β-D-glucuronide (SG)” value [4] is listed as 15%. The “Influence of the CYP3A4 inhibitor ketoconazole on PK” value ([5]; healthy male volunteers, single-dose sorafenib) was “no influence”, the “Variation in exposure between patients receiving the same therapeutic regimen” value ([5]; oral sorafenib) was “up to 90%” and the “Decrease in systemic exposure with neomycin” value ([5]; ref Nexavar package insert) was “more than 50%”.
For COc1ccccc1Oc1c(NS(=O)(=O)c2ccc(C(C)(C)C)cc2)nc(-c2ncccn2)nc1OCCO [bosentan], the “Change in systemic exposure with extended rifampin exposure” value ([5]; rifampin 600 mg once daily for 6.5 days) is given as “–58%” and the “Change in systemic exposure with acute rifampin exposure” value ([5]; rifampin 600 mg once daily, 1–2 doses) is given as “+500%”.
In the case of Cc1ncc2n1-c1ccc(Cl)cc1C(c1ccccc1F)=NC2 [midazolam], the “Toxicities attributable to the drug during the clinical study” value [6] is reported as “no toxicities were observed”.
With CO[C@H]1/C=C/O[C@@]2(C)Oc3c(C)c(O)c4c(O)c(c(/C=N/N5CCN(C)CC5)c(O)c4c3C2=O)NC(=O)/C(C)=C\C=C\[C@H](C)[C@H](O)[C@@H](C)[C@@H](O)[C@@H](C)[C@H](OC(C)=O)[C@@H]1C [rifampin] the “Reduction of intracellular uptake of SG by OATP1B1” value (OATP1B1 [1]; [10]) was 92%, the “Inhibition of E2G uptake by human OATP1B1” value (OATP1B1 [1]; [11]) was “strongly inhibited” and the “Reduction of intracellular uptake of SG by Oatp1b2” value (Oatp1b2; [10]) was 97%. The “Inhibition of E2G uptake by mouse Oatp1b2” value (Oatp1b2; [11]) was “strongly inhibited”, the “Effect of rifampin on OATP1B1-mediated basal-to-apical translocation of SG” value (OATP1B1 [7]) was “diminished” and the “Toxicities attributable to the drug during the clinical study” value [6] was “no toxicities were observed”. For the same compound, the “Plasma Cmax of unbound rifampin” value [5] was ~1.3 μM and 1.1 mg/L and the “Substrate-dependent variation in IC50 values for inhibition of OATP1B1” value (OATP1B1 [8]) was “up to 12 fold”.
